Experimental data taken from ChEMBL document CHEMBL1126945, “Synthesis and evaluation of 3-modified 1D-myo-inositols as inhibitors and substrates of phosphatidylinositol synthase and inhibitors of myo-inositol uptake by cells” (1993).

Assays:
[1] = biological target: T1, CDP-diacylglycerol--inositol 3-phosphatidyltransferase (Mus musculus) (UniProt Q8VDP6); test: Tested as substrate of phosphatidylinositol synthase in mouse brain by measuring percent CMP formation compared with myo-inositol tested at 5 mM; assay type: functional, tissue-based
T1 sequence (whole entry): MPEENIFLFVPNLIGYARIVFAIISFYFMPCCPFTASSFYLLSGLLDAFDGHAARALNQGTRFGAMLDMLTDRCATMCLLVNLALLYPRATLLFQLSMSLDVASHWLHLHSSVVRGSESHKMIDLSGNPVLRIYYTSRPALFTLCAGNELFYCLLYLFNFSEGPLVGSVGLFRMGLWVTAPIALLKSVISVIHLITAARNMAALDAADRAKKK
Summary of the method: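 Mouse brain microsomes (12-day-old mice; 900g then 12000g pellet) as PtdIns synthase source. 37 °C, 50 mM Tris-HCl pH 8.3, 48 mM MgCl₂, 0.5 mM CDP-dipalmitin, 0.25% Triton X-100, 5 mM analogue or myo-inositol, 0.5 mg microsomal protein. Stopped in linear phase with CHCl₃-MeOH; aqueous CMP read at 280 nm. Expressed as % of myo-inositol; averages of two or more determinations.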

[2] = biological target: T1, CDP-diacylglycerol--inositol 3-phosphatidyltransferase (Mus musculus); test: Tested for inhibition of phosphatidylinositol synthase from mouse brain at 5 mM
Summary of the method: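 Mouse brain microsomal PtdIns synthase; incorporation of 0.5 mM myo-[2-³H]inositol into CHCl₃-soluble lipid at 37 °C with Tris-HCl pH 8.3, 48 mM MgCl₂, 0.5 mM CDP-dipalmitin, 0.25% Triton X-100, 5 mM analogue, 0.05 mg microsomal protein. Stopped at 20 min with HCl/MeOH and CHCl₃; organic phase scintillation counted. Averages of two or more determinations.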

Rattus norvegicus [3] = species on record: Rattus norvegicus; test: Tested for inhibition of myo-[3H]inositol uptake in F111 rat fibroblast cells at 5 mM; assay type: functional
Summary of the method: (§1)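 F111 rat fibroblasts grown overnight on coverslips in inositol-free DMEM with 10% dialyzed calf serum and 10 μM myo-inositol, washed, then incubated 120 min at 37 °C, 5% CO₂ in Krebs-Ringer (HEPES pH 7.4) with 10 μM myo-[³H]inositol and 5 mM analogue. Washed, lysed in 1% SDS; radioactivity counted and normalised to BCA protein.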

[4] = Michaelis-Menten constant was determined
Rattus norvegicus [5] = species on record: Rattus norvegicus; test: Tested for inhibition of myo-inositol uptake in F111 rat fibroblast cells at 5 mM; assay type: functional; summary of the method: as §1

SMILES | Formation [1] [%] | inhibition [2] [%] | inhibition at 5000 µM (Rattus norvegicus [3]) [%] | Km [4] [µM] | inhibition at 5000 µM (Rattus norvegicus [5]) [%]
O=C1[C@@H](O)[C@H](O)[C@@H](O)[C@H](O)[C@@H]1O | 7 | 47 |  |  | 
N[C@H]1[C@@H](O)[C@H](O)[C@H](O)[C@@H](O)[C@H]1O | 9 | 19 | 87 |  | 
[N-]=[N+]=N[C@@H]1[C@H](O)[C@H](O)[C@@H](O)[C@@H](O)[C@@H]1O | 1 | 17 |  |  | 
O[C@H]1[C@H](O)[C@@H](O)[C@H](O)[C@@H](O)[C@H]1O | 100 |  |  | 1500 | 
O[C@@H]1[C@@H](O)[C@@H](O)[C@@H](S)[C@@H](O)[C@@H]1O | 1.5 | 40 |  |  | 
CO[C@@H]1[C@H](O)[C@@H](O)[C@@H](O)[C@H](O)[C@@H]1N=[N+]=[N-] | 0 | 10 |  |  | 
O[C@@H]1[C@@H](O)[C@H](O)[C@@H](F)[C@@H](O)[C@H]1O | 7 | 37 | 97 |  | 
CO[C@H]1C[C@@H](O)[C@H](O)[C@H](O)[C@H]1O | 0 | 28 |  |  | 
O[C@H]1[C@@H](O)[C@H](O)C[C@H](O)[C@@H]1O | 6 | 9 |  |  | 80
O[C@@H]1[C@H](F)[C@@H](O)[C@@H](O)[C@H](O)[C@@H]1O | 28 | 22 |  |  | 
O[C@@H]1[C@@H](O)[C@H](O)[C@@H](Cl)[C@@H](O)[C@H]1O | 1 | 30 |  |  | 
